Data published in ChEMBL document CHEMBL1641390, “Structure and cytotoxicity of diterpenoids from Isodon eriocalyx” (J Nat Prod, 2010).

Columns and labels:
Format in all cases: functional, cell-based
HT-29 = assay: Cytotoxicity against human HT-29 cells after 72 hrs by sulforhodamine B assay; settings: HT-29, 72 h
In short: (§1)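 Cells plated 24 h, then exposed to five concentrations in duplicate for 72 h at 37 °C, 5% CO2. Saline vehicle control. TCA-fixed, SRB-stained, dye solubilized in 10 mM Tris, A510 read. Inhibition relative to control, expressed as IC50.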

SK-OV-3 = assay: Cytotoxicity against human SKOV3 cells after 72 hrs by sulforhodamine B assay; settings: SK-OV-3, 72 h
In short: as §1, with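 “HT-29 and SK-OV-3 (ATCC) grown in McCoy's 5a, BEL-7402 (Shanghai Cell Bank) in RPMI 1640, all with 10% FBS. Cells” for “Cells”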

Bel-7402 = assay: Cytotoxicity against human Bel7402 cells after 72 hrs by sulforhodamine B assay; settings: Bel-7402, 72 h
In short: as §1, with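 “HT-29 and SK-OV-3 (ATCC) grown in McCoy's 5a, BEL-7402 (Shanghai Cell Bank) in RPMI 1640, all with 10% FBS. Cells” for “Cells”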

## C=C(C=O)[C@@H]1CC[C@@H]2[C@@H](C1)C(=O)[C@@H](O)[C@@H]1[C@](C)(COC(C)=O)[C@@H](OC(C)=O)C[C@H](O)[C@@]21C
HT-29
  IC50: > 10 µM
SK-OV-3
  IC50: 5.1 µM
Bel-7402
  IC50: > 10 µM

## C=C(C=O)[C@@H]1CC[C@@H]2[C@@H](C1)C(=O)[C@@H](O)[C@@H]1C(C)(C)[C@H](O)CC[C@@]21C
HT-29
  IC50: 8.1 µM
SK-OV-3
  IC50: 7.3 µM
Bel-7402
  IC50: > 10 µM

## C=C(C=O)[C@@H]1CC[C@@H]2[C@@H](C1)C(=O)[C@@H](O)[C@@H]1[C@](C)(COC(C)=O)[C@@H](OC(C)=O)CC[C@]12C
HT-29
  IC50: > 10 µM
SK-OV-3
  IC50: > 10 µM
Bel-7402
  IC50: > 10 µM

## C=C1C(=O)[C@@]23C[C@H]1C[C@H]1OC(O)[C@@H]4[C@](C)(COC(C)=O)[C@H](OC(C)=O)C[C@@H](OC2=O)[C@@]4(CO)[C@H]13 (stereo partly drawn)
HT-29
  IC50: > 10 µM
SK-OV-3
  IC50: > 10 µM
Bel-7402
  IC50: > 10 µM

## COc1cccc2c1C(=O)c1c(O)c3c(c(O)c1C2=O)C[C@@](O)(C(=O)CO)C[C@@H]3O[C@H]1C[C@H](N)[C@H](O)[C@H](C)O1 [DOXORUBICIN]
SK-OV-3
  IC50: 0.17 µM
Bel-7402
  IC50: 0.067 µM

## C=C1C(=O)[C@]23C[C@H]1CC[C@H]2[C@@]12CO[C@@]3(O)[C@@H](O)[C@@H]1C(C)(C)CC[C@@H]2OC(C)=O [EFFUSANIN B]
HT-29
  IC50: 4.1 µM
SK-OV-3
  IC50: 2.1 µM
Bel-7402
  IC50: 7.3 µM

## C=C1C(=O)[C@]23C[C@H]1CC[C@H]2[C@@]12CO[C@]3(O)[C@@H](O)[C@@H]1[C@](C)(COC(C)=O)CC[C@@H]2OC(C)=O [EFFUSANIN D]
HT-29
  IC50: 5.9 µM
SK-OV-3
  IC50: 9.1 µM
Bel-7402
  IC50: > 10 µM

## C=C(C=O)[C@@H]1CCC2=C(C1)C(=O)[C@@H](O)[C@@H]1C(C)(C)[C@H](O)CC[C@@]21C [ERIOCASIN B]
HT-29
  IC50: > 10 µM
SK-OV-3
  IC50: > 10 µM
Bel-7402
  IC50: > 10 µM

## C=C(C=O)[C@@H]1CC[C@@H]2[C@@H](C1)C(=O)[C@@H](O)[C@@H]1[C@](C)(COC(C)=O)[C@@H](O)CC[C@]12C [ERIOCASIN C]
HT-29
  IC50: > 10 µM
SK-OV-3
  IC50: > 10 µM
Bel-7402
  IC50: > 10 µM

## C=C(C=O)[C@@H]1CC[C@@H]2[C@@H](C1)C(=O)[C@@H](O)[C@@H]1[C@](C)(COC(C)=O)CC[C@H](O)[C@@]21C [ERIOCASIN D]
HT-29
  IC50: > 10 µM
SK-OV-3
  IC50: 5.7 µM
Bel-7402
  IC50: > 10 µM

## C=C(CO)[C@@H]1C[C@@H](OC(C)=O)[C@@H]2[C@@H](C1)C(=O)[C@@H](O)[C@@H]1C(C)(C)CCC[C@@]21C [ERIOCASIN E]
HT-29
  IC50: > 10 µM
SK-OV-3
  IC50: > 10 µM
Bel-7402
  IC50: > 10 µM

## C=C1[C@H]2C[C@@H](O)C3(C(=O)C[C@@H]4[C@](C)(COC(C)=O)CCC[C@@]4(C)[C@@H]3C2)[C@@H]1O [ERIOCATISIN A]
HT-29
  IC50: > 10 µM
SK-OV-3
  IC50: > 10 µM
Bel-7402
  IC50: > 10 µM

## C=C1C(=O)[C@@]23[C@H](O)C[C@@H]4C(C)(C)CC[C@H](O)[C@@]4(COC(C)=O)[C@@H]2CC[C@@H]1[C@H]3O [HENRYIN]
HT-29
  IC50: 6 µM
SK-OV-3
  IC50: 5.9 µM
Bel-7402
  IC50: > 10 µM

## C=C1C(=O)[C@@]23[C@@H]4C[C@@H]5C(C)(C)CC[C@H](O)[C@@]5(C(OC)O4)[C@@H]2CC[C@@H]1[C@H]3O (stereo partly drawn) [KAMEBACETAL A]
HT-29
  IC50: 9.8 µM
SK-OV-3
  IC50: 4.7 µM
Bel-7402
  IC50: > 10 µM

## C=C1C(=O)[C@]23C[C@H]1CC[C@H]2[C@]12CCC[C@@](C)(COC(C)=O)[C@H]1[C@H](O)[C@]3(O)OC2 [LONGIKAURIN C]
HT-29
  IC50: 2.1 µM
SK-OV-3
  IC50: 3.3 µM
Bel-7402
  IC50: 2.9 µM

## C=C1C(=O)[C@]23C[C@H]1CC[C@H]2[C@]12CC[C@H](OC(C)=O)[C@@](C)(COC(C)=O)[C@H]1[C@H](O)[C@]3(O)OC2 [MAOECRYSTAL J]
HT-29
  IC50: 4.2 µM
SK-OV-3
  IC50: 9.8 µM
Bel-7402
  IC50: > 10 µM

## CC(=O)OC[C@]1(C)C(OC(C)=O)CC[C@]23CO[C@@](O)(C[C@@H]21)[C@]12C(=O)C4(CCC45C(=O)[C@]46[C@H](O)[C@H]5CC[C@H]4[C@]45CCC(OC(C)=O)[C@@](C)(COC(C)=O)[C@H]4C[C@]6(O)OC5)[C@H](CC[C@@H]31)[C@H]2O (stereo partly drawn) [MAOECRYSTAL M]
HT-29
  IC50: > 10 µM
SK-OV-3
  IC50: 7 µM
Bel-7402
  IC50: 6 µM

## C=C1C(=O)[C@]23C[C@H]1CC[C@H]2[C@@]12CO[C@@]3(O)[C@@H](OC(C)=O)[C@@H]1[C@@](C)(COC(C)=O)CC[C@H]2OC(C)=O [MAOECRYSTAL R]
HT-29
  IC50: 2.4 µM
SK-OV-3
  IC50: 3 µM
Bel-7402
  IC50: 4 µM

## C=C1C(=O)[C@@]23C[C@H]1C[C@H]1O[C@H](O)[C@@H]4[C@](C)(COC(C)=O)CC[C@@H](OC2=O)[C@@]4(CO)[C@H]13 [MAOESIN A]
HT-29
  IC50: > 10 µM
SK-OV-3
  IC50: > 10 µM
Bel-7402
  IC50: > 10 µM

## C=C1C(=O)[C@]23C[C@H]1C[C@@H](O)[C@H]2[C@]12CC[C@H](OC(C)=O)[C@@](C)(COC(C)=O)[C@H]1[C@H](O)[C@]3(O)OC2 [MAOESIN C]
HT-29
  IC50: > 10 µM
SK-OV-3
  IC50: > 10 µM
Bel-7402
  IC50: > 10 µM

## C=C1C(=O)[C@]23C[C@H]1C=C[C@H]2[C@]12CC[C@H](OC(C)=O)[C@@](C)(COC(C)=O)[C@H]1[C@H](O)[C@]3(O)OC2 [MAOESIN D]
HT-29
  IC50: 7.3 µM
SK-OV-3
  IC50: > 10 µM
Bel-7402
  IC50: > 10 µM

## C=C1C(O)[C@]23C[C@H]1CC[C@H]2[C@@]1(C)[C@H]([C@H](OC(C)=O)C3=O)[C@](C)(COC(C)=O)CC[C@@H]1O (stereo partly drawn) [MAOESIN E]
HT-29
  IC50: > 10 µM
SK-OV-3
  IC50: > 10 µM
Bel-7402
  IC50: > 10 µM

## C=C1C(OC(C)=O)[C@]23C[C@H]1CC[C@H]2[C@@]1(CC[C@H](OC(C)=O)[C@@](C)(COC(C)=O)[C@H]1C=O)COC3=O (stereo partly drawn) [MAOESIN F]
HT-29
  IC50: > 10 µM
SK-OV-3
  IC50: > 10 µM
Bel-7402
  IC50: > 10 µM
